This note sets out measurements from ChEMBL document CHEMBL1134283, “Rational design, discovery, and synthesis of a novel series of potent growth hormone secretagogues” (J Med Chem, 2001).

Where a SMILES comes first, the peptide text is derived from it. [ ]: non-standard residue; d: D form. d2Nal = N[C@H](Cc1ccc2ccccc2c1)C(=O)O; d(hPhe) = N[C@H](CCc1ccccc1)C(=O)O; Aib = CC(C)(N)C(=O)O Bounds are passed on as bounds.

The species entered for the assay is Rattus norvegicus. Put plainly: Effective concentration for ability to release growth hormone from rat pituitary cells. It counts as functional, cell-based. The settings on record: Pituitary gland cell. The gist of the method: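 Rat anterior pituitaries were digested with 0.2% collagenase, 0.2% hyaluronidase and 200 U/mL DNase I. Cells were plated at 1.0 × 10⁵ cells/mL in DMEM with 7.5% horse serum and 5.0% fetal calf serum and cultured 3 days. After washes in medium with 20 mM HEPES pH 7.4, cells were exposed to compound for 15 min at 37 °C. Released GH was measured by RIA. EC50 was referenced to the maximal GH level from 10^-8 M KP-102.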

The EC50 is the concentration that produces a half-maximal response. A low value points to an effect from little substance. Regarding `C[C@H](NC(=O)[C@@H](Cc1c[nH]c2ccccc12)NC(=O)[C@@H](N)Cc1c[nH]cn1)C(=O)N[C@@H](Cc1c[nH]c2ccccc12)C(=O)N[C@H](Cc1ccccc1)C(=O)N[C@H](CCCCN)C(N)=O`, the EC50 stood at 100 nM.
In turn, `NCCNC(=O)[C@@H](Cc1ccccc1)NC(=O)CN1C(=O)CCS(=O)(=O)c2ccccc21` showed an EC50 of 1000 nM.
`C[C@H](NC(=O)[C@@H](Cc1ccc2ccccc2c1)NC(=O)[C@@H](C)N)C(=O)N[C@@H](Cc1c[nH]c2ccccc12)C(=O)N[C@H](Cc1ccccc1)C(=O)N[C@@H](CCCCN)C(N)=O` [PRALMORELIN] (H-[dA][d2Nal]AW[dF]K-NH2): the EC50 was 0.2 nM.
In turn, `C[C@H](NC(=O)[C@@H](Cc1ccc2ccccc2c1)NC(=O)[C@@H](C)N)C(=O)N[C@@H](Cc1c[nH]c2ccccc12)C(=O)N[C@H](Cc1ccccc1)C(=O)N[C@@H](CCCCN)C(=O)O` (H-[dA][d2Nal]AW[dF]K-OH) registered an EC50 of 1 nM.
The compound `NC(=O)CN(CCc1ccccc1)C(=O)[C@@H](Cc1ccc2ccccc2c1)NC(=O)[C@@H](Cc1ccc2ccccc2c1)NC(=O)C1CCNCC1` registered an EC50 of 0.1 nM.
The compound `NCCNC(=O)[C@@H](Cc1ccc2ccccc2c1)NC(=O)CN1C(=O)CCS(=O)(=O)c2ccccc21` yielded an EC50 of 100 nM.
The value for `NCCNC(=O)[C@H](Cc1ccccc1)NC(=O)CN1C(=O)CCSc2ccccc21` was 1000 nM; that for `C[C@H](NC(=O)[C@@H](Cc1ccc2ccccc2c1)NC(=O)[C@@H](C)N)C(=O)N[C@@H](Cc1c[nH]c2ccccc12)C(=O)N[C@H](Cc1ccccc1)C(=O)O` was 10 nM.
In turn, `NCCNC(=O)[C@@H](Cc1ccc2ccccc2c1)NC(=O)CCN1C(=O)CCS(=O)(=O)c2ccccc21` gave an EC50 of 10 nM.
The compound `CC(C)[C@H](NC(=O)[C@@H](Cc1c[nH]c2ccccc12)NC(=O)[C@@H](N)Cc1c[nH]cn1)C(=O)N[C@@H](Cc1c[nH]c2ccccc12)C(=O)N[C@H](Cc1ccccc1)C(=O)N[C@@H](CCCCN)C(N)=O` (H-H[dW]VW[dF]K-NH2) yielded an EC50 greater than 1000 nM.
Compound `O=C(N[C@H](Cc1ccc2ccccc2c1)C(=O)N[C@@H](CO)Cc1ccc2ccccc2c1)C1CCNCC1` came in with an EC50 of 1.8 nM.
As for `NCC(O)CNC(=O)[C@@H](Cc1ccc2ccccc2c1)NC(=O)CCCN1C(=O)CCSc2ccccc21` (some centres undefined), it took 1 nM to reach a half-maximal effect (EC50).
Consider `CCOC(=O)[C@@H](CCc1ccccc1)NC(=O)[C@@H](Cc1c[nH]c2ccccc12)NC(=O)C(C)(C)N` (H-[Aib]-[dW]-[d(hPhe)]-OEt), for which the EC50 was determined as 3 nM.
As for `C[C@H](NC(=O)[C@@H](Cc1ccccc1)NC(=O)[C@@H](C)N)C(=O)N[C@@H](Cc1ccccc1)C(=O)N[C@H](Cc1ccccc1)C(=O)N[C@@H](CCCCN)C(N)=O` (H-[dA][dF]AF[dF]K-NH2), the EC50 came to 10 nM.
